Data set [1] concerns the target T1, Epidermal growth factor receptor (Homo sapiens, UniProt P00533). The data set can be described thus: Inhibition of recombinant human GST-tagged wild type EGFR ( 668 to 1210 residues) cytoplasmic domain expressed in baculovirus expression system preincubated for 20 mins followed by addition of [33P]-ATP measured after 2 hrs by filter-binding method. The note with it: read-out: IC50.

The target in data set [2] is T2, Epidermal growth factor receptor (Homo sapiens, UniProt P00533, L858R/T790M). The data set can be described thus: Inhibition of recombinant human GST-tagged EGFR L858R/T790M double mutant cytoplasmic domain expressed in baculovirus expression system preincubated for 20 mins followed by addition of [33P]-ATP measured after 2 hrs by filter-binding method.
Data set [3] addresses Epidermal growth factor receptor (Homo sapiens, UniProt P00533, T790M/C797S/L858R). As to the kind of experiment: Inhibition of recombinant human N-terminally GST-tagged EGFR L858R/T790M/C797S triple mutant expressed in baculovirus in Sf9 insect cells preincubated for 20 mins followed by addition of [33P]-ATP measured after 2 hrs by filter-binding method.
A short description of data set [4]: Drug metabolism in human liver microsomes assessed as parent compound remaining at 100 uM after 4 hrs in presence of NADPH regenerating system by LC-MS analysis. It counts as ADME, microsome. The note with it: read-out: Stability.
The species named for data set [5] is Homo sapiens. As to the kind of experiment: Selectivity ratio of IC50 for EGFR L858R/T790M double mutant (unknown origin) to IC50 for wild-type EGFR (unknown origin).
In data set [6] the target is T3, Epidermal growth factor receptor (Homo sapiens, UniProt P00533, L858R). The data set can be described thus: Binding affinity to human EGFR L858R mutant (669 to 1011 residues) expressed in bacterial system incubated for 1 hr. In a few lines:
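Competition binding: compound's ability to displace an immobilized, active-site-directed ligand from the kinase, reported as Kd. Compound and kinase were combined and equilibrated 1 h without dilution before read-out.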

Data set [7] has as its target T3, Epidermal growth factor receptor. The data set can be described thus: Binding affinity to human EGFR L858R mutant (669 to 1011 residues) expressed in bacterial system preincubated for 1 hr followed by 30 fold dilution measured after 5 hrs. Put shortly: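 Competition binding: compound's ability to displace an immobilized, active-site-directed ligand from the kinase, reported as Kd. Compound and kinase were equilibrated 1 h, diluted 30-fold in reaction buffer, then equilibrated a further 5 h before read-out.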

Data set [8] concerns the target T2, Epidermal growth factor receptor. As to the kind of experiment: Binding affinity to human EGFR L858R/T790M double mutant (669 to 1011 residues) expressed in mammalian system incubated for 1 hr. In a few lines: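 Competition binding of inhibitor against an immobilized active-site-directed ligand; Kd read out. Compound and kinase combined and equilibrated for 1 h without dilution (study arm C).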

The target is the same in data set [9]. As to the kind of experiment: Binding affinity to human EGFR L858R/T790M double mutant (669 to 1011 residues) expressed in mammalian system preincubated for 1 hr followed by 30 fold dilution measured after 5 hrs. In a few lines: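 Competition binding against an immobilized active-site-directed ligand; Kd read out. Compound and kinase combined and equilibrated 1 h, then diluted 30-fold in reaction buffer and equilibrated a further 5 h (study arm B).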

The species entered for data set [10] is Homo sapiens. The data set can be described thus: Inhibition of recombinant human N-terminally GST-His6 tagged EGFR del 747-749/A750P mutant (H672 to A1210 residues) C-terminal fragment harboring 3C cleavage site expressed in Baculovirus infected Sf9 cells assessed as residual activity at 1 uM in presence of [33-gamma]-ATP after 60 mins by scintillation counting method relative to control.

Data set [11] deals with Epidermal growth factor receptor (Homo sapiens), P00533 [T790M]. As to the kind of experiment: Inhibition of recombinant human N-terminally GST-His6 tagged EGFR T790M mutant (H672 to A1210 residues) C-terminal fragment harboring 3C cleavage site expressed in Baculovirus infected Sf9 cells assessed as residual activity at 1 uM in presence of [33-gamma]-ATP after 60 mins by scintillation counting method relative to control.

Data set [12] concerns the target Receptor tyrosine-protein kinase erbB-4 (Homo sapiens) (UniProt Q15303). As to the kind of experiment: Inhibition of recombinant human N-terminally GST-His6 tagged ERBB4 (R676 to V1307 residues) C-terminal fragment harboring thrombin cleavage site expressed in Baculovirus infected Sf9 cells assessed as residual activity at 1 uM in presence of [33-gamma]-ATP after 60 mins by scintillation counting method relative to control.

In data set [13] the target is Cytoplasmic tyrosine-protein kinase BMX (Homo sapiens) (UniProt P51813). The data set can be described thus: Inhibition of BMX (unknown origin) assessed as residual activity at 1 uM in presence of [33-gamma]-ATP after 60 mins by scintillation counting method relative to control.
Data set [14] has as its target Tyrosine-protein kinase BTK (Homo sapiens) (UniProt Q06187). The data set can be described thus: Inhibition of recombinant full-length human N-terminally GST-HIS6 tagged BTK (M1 to S659 residues) harboring 3C-cleavage site expressed in Baculovirus infected Sf9 cells assessed as residual activity at 1 uM in presence of [33-gamma]-ATP after 60 mins by scintillation counting method relative to control.

The target in data set [15] is Casein kinase I isoform delta (Homo sapiens) (UniProt P48730). The data set can be described thus: Inhibition of CK1 delta (unknown origin) assessed as residual activity at 1 uM in presence of [33-gamma]-ATP after 60 mins by scintillation counting method relative to control.
Sequence of Casein kinase I isoform delta (Homo sapiens) (P48730 whole entry, looked up, the tested form may be a part, canonical isoform): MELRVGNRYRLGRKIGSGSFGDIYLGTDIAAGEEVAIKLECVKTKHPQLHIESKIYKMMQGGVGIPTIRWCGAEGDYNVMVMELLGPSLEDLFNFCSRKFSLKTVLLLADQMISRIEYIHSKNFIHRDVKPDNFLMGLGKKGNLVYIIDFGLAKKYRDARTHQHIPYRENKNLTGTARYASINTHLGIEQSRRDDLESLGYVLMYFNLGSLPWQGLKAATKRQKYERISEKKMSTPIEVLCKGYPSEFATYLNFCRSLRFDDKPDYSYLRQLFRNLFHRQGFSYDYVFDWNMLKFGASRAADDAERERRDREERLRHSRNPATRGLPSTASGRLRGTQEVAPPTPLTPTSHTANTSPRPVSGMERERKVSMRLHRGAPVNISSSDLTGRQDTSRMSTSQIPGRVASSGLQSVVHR
Data set [16] addresses MAP kinase-activated protein kinase 2 (Homo sapiens) (UniProt P49137). The data set can be described thus: Inhibition of recombinant full-length human MAPKAPK2 (M1 to L370 residues) expressed in Baculovirus infected Sf9 cells assessed as residual activity at 1 uM in presence of [33-gamma]-ATP after 60 mins by scintillation counting method relative to control.
The target of data set [17] is Misshapen-like kinase 1 (Homo sapiens) (UniProt Q8N4C8). As to the kind of experiment: Inhibition of recombinant human N-terminally GST-HIS6 tagged MINK1 (M1 to E320 residues) harboring 3C-cleavage site expressed in Baculovirus infected Sf9 cells assessed as residual activity at 1 uM in presence of [33-gamma]-ATP after 60 mins by scintillation counting method relative to control.
Sequence of Misshapen-like kinase 1 (Homo sapiens) (Q8N4C8 whole entry, looked up, the tested form may be a part): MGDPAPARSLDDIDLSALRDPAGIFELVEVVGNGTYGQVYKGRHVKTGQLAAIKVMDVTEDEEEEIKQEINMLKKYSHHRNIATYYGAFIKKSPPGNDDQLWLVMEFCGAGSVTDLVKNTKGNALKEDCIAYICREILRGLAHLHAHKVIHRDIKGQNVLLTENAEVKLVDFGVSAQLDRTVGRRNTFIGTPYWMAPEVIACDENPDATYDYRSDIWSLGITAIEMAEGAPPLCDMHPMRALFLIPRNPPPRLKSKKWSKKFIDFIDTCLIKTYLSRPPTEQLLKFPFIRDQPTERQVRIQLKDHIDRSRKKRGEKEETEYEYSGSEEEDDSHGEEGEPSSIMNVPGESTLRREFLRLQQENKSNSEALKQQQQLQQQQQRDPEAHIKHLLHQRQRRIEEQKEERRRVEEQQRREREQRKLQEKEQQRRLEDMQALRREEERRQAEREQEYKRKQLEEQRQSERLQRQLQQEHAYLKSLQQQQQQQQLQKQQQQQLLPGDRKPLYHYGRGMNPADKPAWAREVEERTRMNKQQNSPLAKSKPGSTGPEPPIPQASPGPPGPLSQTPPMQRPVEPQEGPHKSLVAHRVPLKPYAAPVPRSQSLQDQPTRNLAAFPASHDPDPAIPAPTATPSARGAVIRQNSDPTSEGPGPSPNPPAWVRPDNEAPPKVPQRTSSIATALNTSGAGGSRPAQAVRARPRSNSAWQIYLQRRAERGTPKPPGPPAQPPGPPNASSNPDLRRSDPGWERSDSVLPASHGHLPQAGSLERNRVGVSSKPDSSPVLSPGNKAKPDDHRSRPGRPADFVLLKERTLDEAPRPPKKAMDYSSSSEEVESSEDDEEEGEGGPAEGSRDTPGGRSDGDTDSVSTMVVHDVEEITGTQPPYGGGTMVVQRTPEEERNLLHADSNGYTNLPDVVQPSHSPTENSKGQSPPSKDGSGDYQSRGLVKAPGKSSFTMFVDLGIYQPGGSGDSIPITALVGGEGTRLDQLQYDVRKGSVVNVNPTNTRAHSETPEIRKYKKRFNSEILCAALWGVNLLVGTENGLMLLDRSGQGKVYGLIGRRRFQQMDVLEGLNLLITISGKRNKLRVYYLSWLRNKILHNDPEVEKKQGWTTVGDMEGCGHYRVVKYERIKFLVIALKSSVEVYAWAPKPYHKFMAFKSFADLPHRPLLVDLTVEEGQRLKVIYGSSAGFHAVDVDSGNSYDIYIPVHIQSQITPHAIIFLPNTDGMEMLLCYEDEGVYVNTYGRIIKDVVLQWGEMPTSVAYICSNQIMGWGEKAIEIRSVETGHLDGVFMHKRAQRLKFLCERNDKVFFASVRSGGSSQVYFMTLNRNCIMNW

In data set [18] the target is Tyrosine-protein kinase Tec (Homo sapiens) (UniProt P42680). As to the kind of experiment: Inhibition of TEC (unknown origin) assessed as residual activity at 1 uM in presence of [33-gamma]-ATP after 60 mins by scintillation counting method relative to control.
Data set [19] has as its target Tyrosine-protein kinase TXK (Homo sapiens) (UniProt P42681). As to the kind of experiment: Inhibition of TXK (unknown origin) assessed as residual activity at 1 uM in presence of [33-gamma]-ATP after 60 mins by scintillation counting method relative to control.
Data set [20] has as its target Mitogen-activated protein kinase 14 (Homo sapiens, UniProt Q16539). As to the kind of experiment: Inhibition of recombinant full-length human p38alpha MAPK (M1 to S360 residues) expressed in Escherichia coli at 1 uM in presence of [33-gamma]-ATP after 60 mins by scintillation counting method.
Data set [21] concerns the target T1, Epidermal growth factor receptor. The data set can be described thus: Ratio of Kd for wild-type human EGFR (669 to 1011 residues) after 1 hr to Kd for wild-type human EGFR (669 to 1011 residues) after 6 hrs. It counts as ADME. In a few lines: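 Kd from competition with an immobilized active-site-directed ligand […]. Ratio compares 1 h compound–kinase equilibration against an arm with 6 h overall equilibration.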

The source made the active and inactive calls. The calls are words filed in the database; no cut-off is given here. Where only a bound is given, the exact number is not on record here.

What is called IC50 is the midpoint of a concentration-inhibition curve. Broadly, the Kd is the equilibrium constant for the complex coming apart. Low readings indicate tighter binding, high ones weaker binding.

Sequence of Tyrosine-protein kinase BTK (Homo sapiens) (Q06187 whole entry, the tested form may be a part): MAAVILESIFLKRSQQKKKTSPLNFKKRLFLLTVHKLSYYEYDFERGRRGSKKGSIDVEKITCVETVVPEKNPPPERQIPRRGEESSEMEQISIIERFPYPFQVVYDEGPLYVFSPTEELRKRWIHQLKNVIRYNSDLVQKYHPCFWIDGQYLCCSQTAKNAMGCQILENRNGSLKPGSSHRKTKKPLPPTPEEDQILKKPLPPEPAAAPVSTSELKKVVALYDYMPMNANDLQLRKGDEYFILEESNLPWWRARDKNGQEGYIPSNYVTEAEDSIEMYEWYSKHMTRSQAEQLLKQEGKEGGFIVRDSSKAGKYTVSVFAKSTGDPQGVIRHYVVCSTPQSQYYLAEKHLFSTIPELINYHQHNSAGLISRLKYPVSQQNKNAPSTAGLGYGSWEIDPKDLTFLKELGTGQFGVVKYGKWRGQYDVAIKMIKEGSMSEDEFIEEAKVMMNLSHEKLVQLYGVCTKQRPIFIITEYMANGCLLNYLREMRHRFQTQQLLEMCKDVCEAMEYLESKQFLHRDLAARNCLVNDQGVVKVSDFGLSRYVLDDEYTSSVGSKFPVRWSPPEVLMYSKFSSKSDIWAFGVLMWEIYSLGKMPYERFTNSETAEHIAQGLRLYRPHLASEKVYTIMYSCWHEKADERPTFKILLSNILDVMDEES
Sequence of Receptor tyrosine-protein kinase erbB-4 (Homo sapiens) (Q15303 whole entry, the tested form may be a part): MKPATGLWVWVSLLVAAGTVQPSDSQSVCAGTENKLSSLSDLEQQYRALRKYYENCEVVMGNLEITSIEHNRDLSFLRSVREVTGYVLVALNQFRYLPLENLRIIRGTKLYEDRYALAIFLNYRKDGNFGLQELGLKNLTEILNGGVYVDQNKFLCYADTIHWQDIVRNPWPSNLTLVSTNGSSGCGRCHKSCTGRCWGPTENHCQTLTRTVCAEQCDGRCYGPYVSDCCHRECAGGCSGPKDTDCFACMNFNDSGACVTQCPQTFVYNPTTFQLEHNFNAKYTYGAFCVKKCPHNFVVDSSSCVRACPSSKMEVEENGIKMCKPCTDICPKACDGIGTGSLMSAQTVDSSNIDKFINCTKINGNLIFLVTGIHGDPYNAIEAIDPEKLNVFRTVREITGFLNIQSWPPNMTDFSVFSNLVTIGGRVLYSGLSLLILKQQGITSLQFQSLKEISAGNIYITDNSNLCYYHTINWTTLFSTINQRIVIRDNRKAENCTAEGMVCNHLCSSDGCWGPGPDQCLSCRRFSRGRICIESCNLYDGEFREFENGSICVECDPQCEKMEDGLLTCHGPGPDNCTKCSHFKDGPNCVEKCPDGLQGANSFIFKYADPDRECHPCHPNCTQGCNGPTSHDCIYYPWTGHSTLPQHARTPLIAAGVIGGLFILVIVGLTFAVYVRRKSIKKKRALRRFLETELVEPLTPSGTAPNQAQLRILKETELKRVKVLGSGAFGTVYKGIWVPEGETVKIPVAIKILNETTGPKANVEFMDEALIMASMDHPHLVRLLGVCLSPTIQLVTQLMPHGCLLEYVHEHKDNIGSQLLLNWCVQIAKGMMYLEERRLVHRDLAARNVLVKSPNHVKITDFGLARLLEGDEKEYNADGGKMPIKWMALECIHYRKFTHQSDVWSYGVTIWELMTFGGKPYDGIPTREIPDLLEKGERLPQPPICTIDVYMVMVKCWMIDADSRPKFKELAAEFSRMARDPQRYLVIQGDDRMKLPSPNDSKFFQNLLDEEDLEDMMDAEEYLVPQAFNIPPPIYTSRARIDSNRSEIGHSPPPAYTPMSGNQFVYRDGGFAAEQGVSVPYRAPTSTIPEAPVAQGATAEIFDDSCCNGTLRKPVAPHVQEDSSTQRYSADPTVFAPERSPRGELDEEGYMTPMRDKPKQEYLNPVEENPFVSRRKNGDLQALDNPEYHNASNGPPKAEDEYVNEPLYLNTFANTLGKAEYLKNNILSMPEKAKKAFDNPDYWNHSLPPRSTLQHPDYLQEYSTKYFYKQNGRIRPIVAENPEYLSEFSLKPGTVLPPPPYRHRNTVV
Sequence of Mitogen-activated protein kinase 14 (Q16539 whole entry, the tested form may be a part): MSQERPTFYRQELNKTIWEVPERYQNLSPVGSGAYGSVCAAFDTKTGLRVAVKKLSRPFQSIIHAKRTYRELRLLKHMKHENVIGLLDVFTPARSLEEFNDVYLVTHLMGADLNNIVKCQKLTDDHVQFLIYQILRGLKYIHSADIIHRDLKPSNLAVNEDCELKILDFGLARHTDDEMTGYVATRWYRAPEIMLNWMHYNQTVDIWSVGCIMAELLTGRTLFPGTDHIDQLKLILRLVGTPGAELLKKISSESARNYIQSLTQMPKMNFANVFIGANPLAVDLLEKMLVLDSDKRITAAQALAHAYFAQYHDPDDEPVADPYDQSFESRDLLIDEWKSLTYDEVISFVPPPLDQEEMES
Sequence of Tyrosine-protein kinase TXK (Homo sapiens) (P42681 whole entry, the tested form may be a part): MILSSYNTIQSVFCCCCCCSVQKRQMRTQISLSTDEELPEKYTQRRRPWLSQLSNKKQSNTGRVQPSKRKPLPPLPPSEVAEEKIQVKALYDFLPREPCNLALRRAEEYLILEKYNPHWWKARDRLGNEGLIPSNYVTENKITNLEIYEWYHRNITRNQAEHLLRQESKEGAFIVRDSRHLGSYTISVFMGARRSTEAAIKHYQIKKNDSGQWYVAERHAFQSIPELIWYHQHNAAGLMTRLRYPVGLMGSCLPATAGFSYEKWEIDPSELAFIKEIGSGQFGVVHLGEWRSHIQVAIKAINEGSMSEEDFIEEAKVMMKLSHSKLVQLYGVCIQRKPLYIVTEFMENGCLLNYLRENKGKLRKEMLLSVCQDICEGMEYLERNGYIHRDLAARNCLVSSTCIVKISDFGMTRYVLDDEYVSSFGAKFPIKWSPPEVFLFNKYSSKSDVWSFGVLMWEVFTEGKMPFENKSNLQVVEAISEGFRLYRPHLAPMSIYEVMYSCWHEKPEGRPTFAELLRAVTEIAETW
Sequence of MAP kinase-activated protein kinase 2 (Homo sapiens) (P49137 whole entry, looked up, the tested form may be a part): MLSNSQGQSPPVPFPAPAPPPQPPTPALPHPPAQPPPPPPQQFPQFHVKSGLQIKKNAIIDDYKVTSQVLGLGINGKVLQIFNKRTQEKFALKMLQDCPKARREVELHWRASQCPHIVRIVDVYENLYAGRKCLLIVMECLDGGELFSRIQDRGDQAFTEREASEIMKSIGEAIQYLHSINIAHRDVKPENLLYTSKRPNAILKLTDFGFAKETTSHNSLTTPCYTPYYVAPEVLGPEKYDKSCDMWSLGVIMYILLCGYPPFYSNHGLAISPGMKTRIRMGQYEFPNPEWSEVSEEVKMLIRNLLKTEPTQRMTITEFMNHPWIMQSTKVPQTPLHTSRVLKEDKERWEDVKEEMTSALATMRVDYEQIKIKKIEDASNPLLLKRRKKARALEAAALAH

On to `C=CC(=O)Nc1cccc(-c2c[nH]c3nccc(-c4[nH]c(CCCO)nc4-c4ccc(F)cc4)c23)c1`, for which the 50% inhibitory concentration (IC50) in [1] was under 0.3 nM; in data set [2], 1.52 nM; in data set [3], “Not Active”. Moreover, the remaining at 4 h, 100 µM in data set [4] turned out to be 87%. Also, the Ratio IC50 in the data set filed under Homo sapiens [5] was over 40. The Kd in [6] was determined as 0.93 nM; in [7], 1.8 nM; in data set [8], 13 nM; in [9], 14 nM. Also, the Activity in the data set filed under Homo sapiens [10] was 6%; in data set [11] it was 12%; in [12], 4%; in data set [13] it was 17%; in [14] it was 17%; in data set [15], 47%. The Activity was determined as 48% in data set [16], 5% in data set [17], 33% in [18] and 3% in data set [19]. For the same molecule, the inhibition entry in [20] is “Active”. In addition, in data set [21], the Ratio lay in the range of 3 to 5.
